Measurements reported in ChEMBL document CHEMBL4610003 (Bioorg Med Chem, 2020).
≈ marks a conversion by molar mass, not a printed value.

Key:
[1] = Apparent volume of distribution during terminal phase in CD-1 mouse at 2 to 3 mg/kg, iv administered as single bolus dose; type: ADME, organism-based; conditions: in vivo
Outline: (§1)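 Male CD-1 mice received a single intravenous bolus at 2–3 mg/kg. Reported values are IV clearance and the apparent volume of distribution during the terminal phase, in L/kg.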

[2] = Oral bioavailability in CD-1 mouse at 10 mg/kg administered via gavage as single dose; type: ADME, organism-based; conditions: in vivo
[3] = tested on: Mycobacterium tuberculosis; assay: Antimycobacterial activity against Mycobacterium tuberculosis H37Rv assessed as bacterial growth inhibition under replicating, aerobic condition by microplate Alamar blue assay; type: functional
Outline: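 Read-out is MIC90, the lowest concentration giving 90% growth inhibition of M.tb H37Rv, in µg/mL. Bacteria were grown under aerobic, replicating conditions (MABA).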

[4] = Intrinsic clearance in human liver microsomes assessed per mg protein; type: ADME, Microsome; conditions: read-out: CLH
Outline: (§2)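 Clearance of compound by human or mouse liver microsomes, expressed as µL/min/mg protein.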

[5] = AUC (0 to infinity) in CD-1 mouse at 10 mg/kg, po via gavage administered as single dose; type: ADME, organism-based; parameters: dose 10 mg/kg, route oral, time infinity; conditions: in vivo
Outline: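 Male CD-1 mice given a single 10 mg/kg dose by oral gavage. Exposure is reported as area under the curve from 0 to infinity in µg*h/mL.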

[6] = Intrinsic clearance in mouse liver microsomes assessed per mg protein; type: ADME, Microsome; conditions: read-out: CLH; outline: as §2
[7] = Clearance in CD-1 mouse at 2 to 3 mg/kg, iv administered as single bolus dose; type: ADME, organism-based; conditions: in vivo; outline: as §1
[8] = molecular target: Voltage-gated inwardly rectifying potassium channel KCNH2 (Homo sapiens, UniProt Q12809); assay: Inhibition of human ERG
Vero = assay: Cytotoxicity against African green monkey Vero cells assessed as reduction in cell viability incubated for 72 hrs by […] assay; type: cell-based; conditions: Chlorocebus sabaeus
[9] = tested on: Mycobacterium tuberculosis; assay: Antimycobacterial activity against Mycobacterium tuberculosis H37Rv assessed as bacterial growth inhibition incubated for 10 days under anerobic condition followed by incubation under ambient gaseous condition for […] by low oxygen recovery assay; type: functional
Outline: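 Read-out is MIC90, the lowest concentration giving 90% growth inhibition of M.tb H37Rv, in µg/mL. Bacteria were held under non-replicating, low-oxygen conditions (LORA).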

Chain of Voltage-gated inwardly rectifying potassium channel KCNH2 (Q12809 whole entry): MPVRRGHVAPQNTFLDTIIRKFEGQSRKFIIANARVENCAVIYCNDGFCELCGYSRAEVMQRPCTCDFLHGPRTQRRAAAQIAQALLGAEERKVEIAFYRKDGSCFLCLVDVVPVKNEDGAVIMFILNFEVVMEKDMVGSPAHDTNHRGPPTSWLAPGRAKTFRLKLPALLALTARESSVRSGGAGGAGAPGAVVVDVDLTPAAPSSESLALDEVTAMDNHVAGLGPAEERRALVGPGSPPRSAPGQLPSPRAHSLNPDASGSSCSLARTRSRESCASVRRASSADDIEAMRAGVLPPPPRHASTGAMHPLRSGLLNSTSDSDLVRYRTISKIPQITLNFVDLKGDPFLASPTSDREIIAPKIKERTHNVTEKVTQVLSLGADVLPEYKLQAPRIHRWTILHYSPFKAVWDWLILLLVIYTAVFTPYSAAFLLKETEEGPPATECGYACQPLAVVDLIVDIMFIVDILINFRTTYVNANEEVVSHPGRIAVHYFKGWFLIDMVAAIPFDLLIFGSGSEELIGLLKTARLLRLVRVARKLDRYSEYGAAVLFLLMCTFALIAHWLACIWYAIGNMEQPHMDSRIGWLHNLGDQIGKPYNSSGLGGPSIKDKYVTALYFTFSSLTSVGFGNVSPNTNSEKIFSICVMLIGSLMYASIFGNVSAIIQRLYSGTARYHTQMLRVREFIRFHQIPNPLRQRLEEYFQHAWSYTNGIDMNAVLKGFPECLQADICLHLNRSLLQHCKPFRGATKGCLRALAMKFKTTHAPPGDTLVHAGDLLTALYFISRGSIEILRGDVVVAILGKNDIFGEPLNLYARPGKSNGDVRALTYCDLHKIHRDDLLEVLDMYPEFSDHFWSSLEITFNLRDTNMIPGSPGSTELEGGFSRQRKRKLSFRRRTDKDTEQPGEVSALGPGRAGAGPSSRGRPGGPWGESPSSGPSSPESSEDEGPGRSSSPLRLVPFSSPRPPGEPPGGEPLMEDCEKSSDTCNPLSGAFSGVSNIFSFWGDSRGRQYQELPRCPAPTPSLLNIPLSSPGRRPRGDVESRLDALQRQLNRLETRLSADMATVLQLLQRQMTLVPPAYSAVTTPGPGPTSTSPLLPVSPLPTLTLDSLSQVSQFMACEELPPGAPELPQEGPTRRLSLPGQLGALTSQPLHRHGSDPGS

Row | Structure (SMILES) | Vz/F [1] | bioavailability [2] | MIC90 [3] | microsomal CLint [4] | AUC(0-inf) [5] | microsomal CLint [6] | clearance [7] | IC50 [8] | IC50 (Vero) | MIC90 [9]
1 | COc1cc([C@](O)(CCN(C)C)[C@@H](c2cc3cc(Br)ccc3nc2OC)c2ccnc(OC)c2OC)cc(OC2CCC2)n1 (racemic) | 33 L/kg | 56% | < 0.004 µg/mL | 2.5 µL/min/mg | 8400 ng·h/mL | 4.6 µL/min/mg | 11 mL/min/kg | > 10 µM | > 10 µg/mL | 0.01 µg/mL (≈ 0.015 µM)
2 | COc1cc([C@](O)(CCN(C)C)[C@@H](c2cc3cc(C#N)ccc3nc2OC)c2ccnc(OC)c2OC)cc(OC(F)F)n1 (racemic) | 40 L/kg | 43% | < 0.02 µg/mL | 2.5 µL/min/mg | 3000 ng·h/mL | 11 µL/min/mg | 24 mL/min/kg | 7 µM | > 10 µg/mL | 0.04 µg/mL (≈ 0.0656 µM)
3 | COc1cc([C@](O)(CCN(C)C)[C@@H](c2cc3cc(Br)ccc3nc2OC)c2cccc(OC)c2F)cc(OC(C)C)n1 (racemic) | 34 L/kg | 43% | < 0.02 µg/mL | 3.4 µL/min/mg | 9000 ng·h/mL | 6 µL/min/mg | 8.9 mL/min/kg | > 30 µM | > 10 µg/mL | 0.03 µg/mL (≈ 0.0467 µM)
4 | COc1cc([C@](O)(CCN(C)C)[C@H](c2cccc(C)c2)c2cc3cc(Br)ccc3nc2OC)cc(OC(C)C)n1 (racemic) | – | – | 0.01 µg/mL (≈ 0.0164 µM) | – | – | – | – | > 10 µM | – | 0.01 µg/mL (≈ 0.0164 µM)
5 | CCOc1cc([C@](O)(CCN(C)C)[C@@H](c2cc3cc(Br)ccc3nc2OC)c2ccnc(OC)c2OC)cc(OC(C)C)n1 (racemic) | 9.1 L/kg | 58% | < 0.02 µg/mL | 1.8 µL/min/mg | 32000 ng·h/mL | 1.6 µL/min/mg | 3.1 mL/min/kg | – | > 10 µg/mL | < 0.02 µg/mL
6 | CCSc1cc([C@](O)(CCN(C)C)[C@@H](c2cc3cc(C#N)ccc3nc2OC)c2ccnc(OC)c2OC)cc(SCC)n1 (racemic) | – | – | 0.06 µg/mL (≈ 0.0947 µM) | – | – | – | – | 1.5 µM | – | 0.03 µg/mL (≈ 0.0473 µM)
7 | COc1cc([C@](O)(CCN(C)C)[C@@H](c2cc3cc(Br)ccc3nc2OC)c2ccnc(OC)c2OC)cc(OC(F)F)n1 (racemic) | 27 L/kg | 50% | < 0.004 µg/mL | 2.1 µL/min/mg | 9800 ng·h/mL | 4.9 µL/min/mg | 8.7 mL/min/kg | > 10 µM | > 10 µg/mL | < 0.004 µg/mL
8 | CCOc1cc([C@](O)(CCN(C)C)[C@H](c2cccc(C)c2)c2cc3cc(Br)ccc3nc2OC)cc(OC)n1 (racemic) | 45 L/kg | 65% | < 0.02 µg/mL | 4.4 µL/min/mg | 9400 ng·h/mL | 7.8 µL/min/mg | 12 mL/min/kg | > 10 µM | > 10 µg/mL | < 0.02 µg/mL
9 | COc1cc([C@](O)(CCN(C)C)[C@@H](c2cc3cc(C#N)ccc3nc2OC)c2cccc(C)c2F)cc(OC(F)F)n1 (racemic) | 38 L/kg | 66% | 0.01 µg/mL (≈ 0.0172 µM) | 0.6 µL/min/mg | 8600 ng·h/mL | 5.9 µL/min/mg | 13 mL/min/kg | > 30 µM | > 10 µg/mL | 0.03 µg/mL (≈ 0.0517 µM)
10 | COc1cc([C@](O)(CCN(C)C)[C@@H](c2cc3cc(Br)ccc3nc2OC)c2cccc(OC)c2F)cc(OC(F)F)n1 (racemic) | 18 L/kg | 83% | 0.04 µg/mL (≈ 0.0615 µM) | 0.1 µL/min/mg | 14400 ng·h/mL | 6.4 µL/min/mg | 9.7 mL/min/kg | > 30 µM | > 10 µg/mL | < 0.02 µg/mL
11 | COc1cc([C@](O)(CCN(C)C)[C@@H](c2cc3cc(Br)ccc3nc2OC)c2ccnc(OC)c2OC)cc(OC(C)C)n1 (racemic) | 19 L/kg | 22% | < 0.01 µg/mL | 6.4 µL/min/mg | 5600 ng·h/mL | 6.7 µL/min/mg | 6.8 mL/min/kg | 17 µM | > 10 µg/mL | < 0.01 µg/mL
12 | COc1cc([C@](O)(CCN(C)C)[C@@H](c2cc3cc(C#N)ccc3nc2OC)c2cccc(OC)c2F)cc(SC)n1 (racemic) | 54 L/kg | 28% | 0.02 µg/mL (≈ 0.0347 µM) | 16 µL/min/mg | 1100 ng·h/mL | 36 µL/min/mg | 42 mL/min/kg | > 10 µM | > 10 µg/mL | 0.04 µg/mL (≈ 0.0694 µM)
13 | COc1cc([C@](O)(CCN(C)C)[C@@H](c2cc3cc(Br)ccc3nc2OC)c2ccnc(OC)c2OC)cc(N(C)C)n1 (racemic) | – | – | 0.45 µg/mL (≈ 0.702 µM) | – | – | – | – | – | – | 0.02 µg/mL (≈ 0.0312 µM)
14 | CCOc1cc([C@](O)(CCN(C)C)[C@@H](c2cc3cc(Br)ccc3nc2OC)c2cccc(OC)c2F)cc(OC)n1 (racemic) | 51 L/kg | 46% | < 0.01 µg/mL | 4.1 µL/min/mg | 4000 ng·h/mL | 14 µL/min/mg | 19 mL/min/kg | > 30 µM | > 10 µg/mL | < 0.01 µg/mL
15 | CCSc1cc([C@](O)(CCN(C)C)[C@@H](c2cc3cc(Br)ccc3nc2OC)c2ccnc(OC)c2OC)cc(N(C)C)n1 (racemic) | – | – | 0.04 µg/mL (≈ 0.0596 µM) | – | – | – | – | > 10 µM | – | 0.57 µg/mL (≈ 0.85 µM)
16 | COc1cc([C@](O)(CCN(C)C)[C@@H](c2cc3cc(Br)ccc3nc2OC)c2cccc(OC)c2F)cc(SC)n1 (racemic) | 32 L/kg | 31% | < 0.02 µg/mL | 4.8 µL/min/mg | 4600 ng·h/mL | 20 µL/min/mg | 13 mL/min/kg | > 30 µM | > 10 µg/mL | < 0.02 µg/mL
17 | CCCOc1cc([C@](O)(CCN(C)C)[C@H](c2cccc(C)c2)c2cc3cc(Br)ccc3nc2OC)cc(OC)n1 (racemic) | – | – | 0.01 µg/mL (≈ 0.0164 µM) | – | – | – | – | > 10 µM | – | 0.02 µg/mL (≈ 0.0329 µM)
18 | CCCOc1cc([C@](O)(CCN(C)C)[C@@H](c2cc3cc(Br)ccc3nc2OC)c2ccnc(OC)c2OC)cc(OC)n1 (racemic) | 44 L/kg | 50% | 0.01 µg/mL (≈ 0.0153 µM) | 8.2 µL/min/mg | 10900 ng·h/mL | 6.5 µL/min/mg | 6.9 mL/min/kg | – | > 10 µg/mL | 0.06 µg/mL (≈ 0.0915 µM)
19 | COc1cccc([C@H](c2cc3cc(Br)ccc3nc2OC)[C@@](O)(CCN(C)C)c2cc(SC)nc(SC)c2)c1F (racemic) | 15 L/kg | 66% | < 0.02 µg/mL | 3.4 µL/min/mg | 8400 ng·h/mL | 17 µL/min/mg | 13 mL/min/kg | > 10 µM | 9.6 µg/mL (≈ 14.8 µM) | < 0.02 µg/mL
20 | COc1cc([C@](O)(CCN(C)C)[C@@H](c2cc3cc(C#N)ccc3nc2OC)c2cccc(OC)c2F)cc(OC(F)F)n1 (racemic) | – | – | < 0.02 µg/mL | – | – | – | – | – | – | < 0.02 µg/mL
21 | COc1cc([C@](O)(CCN(C)C)[C@@H](c2cc3cc(C#N)ccc3nc2OC)c2ccnc(OC)c2OC)cc(N(C)C)n1 (racemic) | 14 L/kg | 50% | 0.06 µg/mL (≈ 0.102 µM) | 8.4 µL/min/mg | 3300 ng·h/mL | 16 µL/min/mg | 26 mL/min/kg | 3.4 µM | > 10 µg/mL | 0.06 µg/mL (≈ 0.102 µM)
22 | COc1cc([C@](O)(CCN(C)C)[C@@H](c2cc3cc(Br)ccc3nc2OC)c2cccc(OC)c2F)cc(S(C)(=O)=O)n1 (racemic) | – | – | 0.46 µg/mL (≈ 0.694 µM) | – | – | – | – | 1.8 µM | – | 0.73 µg/mL (≈ 1.1 µM)
23 | CCOc1cc([C@](O)(CCN(C)C)[C@@H](c2cc3cc(Br)ccc3nc2OC)c2ccnc(OC)c2OC)cc(OC)n1 (racemic) | 28 L/kg | 70% | < 0.02 µg/mL | 3.8 µL/min/mg | 12700 ng·h/mL | 7.6 µL/min/mg | 9.5 mL/min/kg | 3.3 µM | > 10 µg/mL | < 0.02 µg/mL
24 | CCSc1cc([C@](O)(CCN(C)C)[C@@H](c2cc3cc(Br)ccc3nc2OC)c2ccnc(OC)c2OC)cc(SCC)n1 (racemic) | – | – | 0.04 µg/mL (≈ 0.0582 µM) | – | – | – | – | 9.2 µM | – | 0.21 µg/mL (≈ 0.305 µM)
25 | CCSc1cc([C@](O)(CCN(C)C)[C@@H](c2cc3cc(C#N)ccc3nc2OC)c2cccc3c2OCO3)cc(SCC)n1 (racemic) | – | – | < 0.02 µg/mL | – | – | – | – | > 10 µM | – | 0.05 µg/mL (≈ 0.0811 µM)
26 | CCS(=O)(=O)c1cc([C@](O)(CCN(C)C)[C@@H](c2cc3cc(C#N)ccc3nc2OC)c2ccnc(OC)c2OC)cc(S(=O)(=O)CC)n1 (racemic) | – | – | 4.4 µg/mL (≈ 6.31 µM) | – | – | – | – | – | – | 5 µg/mL (≈ 7.17 µM)
27 | CCOc1cc([C@](O)(CCN(C)C)[C@@H](c2cc3cc(Br)ccc3nc2OC)c2c(OC)cncc2OC)cc(OC(C)C)n1 (racemic) | 20 L/kg | 58% | < 0.02 µg/mL | 1.1 µL/min/mg | 33000 ng·h/mL | 2.3 µL/min/mg | 2.7 mL/min/kg | > 10 µM | > 10 µg/mL | < 0.02 µg/mL
